According to ChEMBL document CHEMBL1148407, “Macrocyclic polyamines deplete cellular ATP levels and inhibit cell growth in human prostate cancer cells” (2004):
Blank lines part the entries; values can stand above or below the compound they belong to.

Legend:
[1] = test system: DuPro; experiment: Spermine level in DuPro cells in 3 days after treatment with 0.5 uM concentration of the compound; Sm level measured in per 10 lakh cells; type: functional, Homo sapiens
Outline: (§1)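 Log-phase DuPro cells grown in RPMI 1640 with 10% fetal calf serum were exposed to macrocycle at 0.5–4 μM for 3 or 5 days, harvested with trypsin/EDTA and counted. About 1×10^6 cells were washed in cold PBS, extracted in 2% perchloric acid and sonicated. Supernatant was dansylated (modified for ring NH) and analysed by C-18 HPLC with fluorescence detection. Untreated controls were run per experiment.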

[2] = test system: DuPro; experiment: Macrocycle level in DuPro cells in 5 days after treatment with 2 uM concentration of the compound; Macrocycle level measured in per 10 lakh cells; type: functional, Homo sapiens; outline: as §1
[3] = test system: DuPro; experiment: Macrocycle level in DuPro cells in 5 days after treatment with 0.5 uM concentration of the compound; Macrocycle level measured in per 10 lakh cells; type: functional, Homo sapiens; outline: as §1
[4] = test system: DuPro; experiment: Macrocycle level in DuPro cells in 3 days after treatment with 2 uM concentration of the compound; Macrocycle level measured in per 10 lakh cells; type: functional, Homo sapiens; outline: as §1
[5] = test system: DuPro; experiment: Macrocycle level in DuPro cells in 3 days after treatment with 0.5 uM concentration of the compound; Macrocycle level measured in per 10 lakh cells; type: functional, Homo sapiens; outline: as §1
[6] = test system: DuPro; experiment: Spermidine level in DuPro cells in 5 days after treatment with 0.5 uM concentration of the compound; Spd level measured in per 10 lakh cells; type: functional, Homo sapiens; outline: as §1
[7] = test system: PC-3; experiment: Inhibitory effect against growth of PC-3 human prostate cancer cell line; type: functional; settings: read-out: ID50 (the source's name)
Outline: (§2)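 MTT growth assay. Trypsinized cells, 500 per well, seeded and incubated overnight at 37 °C in humidified 95% air/5% CO2. Serial macrocycle dilutions added, each concentration in quadruplicate, buffer controls in the outer columns, 6 days (144 h) of exposure. MTT 5 mg/mL added for 4 h, then overnight lysis in SDS/DMF/acetic acid buffer pH 4.8. Absorbance at 570 nm; ID50 derived.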

[8] = test system: DuPro; experiment: Macrocycle level in DuPro cells in 5 days after treatment with 1 uM concentration of the compound; Macrocycle level measured in per 10 lakh cells; type: functional, Homo sapiens; outline: as §1
[9] = test system: DuPro; experiment: Macrocycle level in DuPro cells in 3 days after treatment with 1 uM concentration of the compound; Macrocycle level measured in per 10 lakh cells; type: functional, Homo sapiens; outline: as §1
[10] = test system: DuPro; experiment: Spermine level in DuPro cells at 5 days after treatment with 2 uM concentration of the compound; Sm level measured in per 10 lakh cells; type: functional, Homo sapiens; outline: as §1
[11] = test system: DuPro; experiment: Putrescine level in DuPro cells at 3 days after treatment with 2 uM concentration of the compound; Put level measured in per 10 lakh cells; type: functional, Homo sapiens; outline: as §1
[12] = test system: DuPro; experiment: Spermine level in DuPro cells in 5 days after treatment with 1 uM concentration of the compound; Sm level measured in per 10 lakh cells; type: functional, Homo sapiens; outline: as §1
[13] = test system: DuPro; experiment: Spermidine level in DuPro cells at 3 days after treatment with 2 uM concentration of the compound; Spd level measured in per 10 lakh cells; type: functional, Homo sapiens; outline: as §1
[14] = test system: DuPro; experiment: Spermidine level in DuPro cells at 5 days after treatment with 2 uM concentration of the compound; Spd level measured in per 10 lakh cells; type: functional, Homo sapiens; outline: as §1
[15] = test system: DuPro; experiment: Macrocycle level in DuPro cells at 5 days after treatment with 2 uM concentration of the compound; Macrocycle level measured in per 10 lakh cells; type: functional, Homo sapiens; outline: as §1
[16] = test system: DuPro; experiment: Macrocycle level in DuPro cells at 3 days after treatment with 2 uM concentration of the compound; Macrocycle level measured in per 10 lakh cells; type: functional, Homo sapiens; outline: as §1
[17] = test system: DuPro; experiment: Spermidine level in DuPro cells in 3 days after treatment with 1 uM concentration of the compound; Spd level measured in per 10 lakh cells; type: functional, Homo sapiens; outline: as §1
[18] = test system: DuPro; experiment: Putrescine level in DuPro cells in 3 days after treatment with 1 uM concentration of the compound; Put level measured in per 10 lakh cells; type: functional, Homo sapiens; outline: as §1
[19] = test system: DuPro; experiment: Spermidine level in DuPro cells in 5 days after treatment with 1 uM concentration of the compound; Spd level measured in per 10 lakh cells; type: functional, Homo sapiens; outline: as §1
[20] = test system: DuPro; experiment: Macrocycle level in DuPro cells at 3 days after treatment with 1 uM concentration of the compound; Macrocycle level measured in per 10 lakh cells; type: functional, Homo sapiens; outline: as §1
[21] = test system: DuPro; experiment: Putrescine level in DuPro cells at 5 days after treatment with 2 uM concentration of the compound; Put level measured in per 10 lakh cells; type: functional, Homo sapiens; outline: as §1
[22] = test system: DuPro; experiment: Spermine level in DuPro cells at 3 days after treatment with 2 uM concentration of the compound; Sm level measured in per 10 lakh cells; type: functional, Homo sapiens; outline: as §1
[23] = test system: DuPro; experiment: Macrocycle level in DuPro cells at 5 days after treatment with 1 uM concentration of the compound; Macrocycle level measured in per 10 lakh cells; type: functional, Homo sapiens; outline: as §1
[24] = test system: DuPro; experiment: Spermine level in DuPro cells in3 days after treatment with 1 uM concentration of the compound; Sm level measured in per 10 lakh cells; type: functional, Homo sapiens; outline: as §1
[25] = test system: DuPro; experiment: Macrocycle level in DuPro cells in 5 days after treatment with 4 uM concentration of the compound; Macrocycle level measured in per 10 lakh cells; type: functional, Homo sapiens; outline: as §1
[26] = test system: DuPro; experiment: Inhibitory effect against growth of DuPro human prostate cancer cell line; type: functional; settings: read-out: ID50 (the source's name); outline: as §2
[27] = test system: DuPro; experiment: Macrocycle level in DuPro cells in 3 days after treatment with 4 uM concentration of the compound; Macrocycle level measured in per 10 lakh cells; type: functional, Homo sapiens; outline: as §1

SMILES: CCCCCCCCCCCCCC1CC(=O)NCCCNCCCNCCCN1.Cl.Cl.Cl (stereo unspecified)
Polyamine level [1]: 3 pM
Polyamine level [2]: 42.34 nM
Polyamine level [3]: 35.91 nM
Polyamine level [4]: 49.07 nM
Polyamine level [5]: 47.57 nM

IC50 [7]: 1140 nM
SMILES: CCCCCCCCCCCCCC1CC(=O)NCCCNCCCCCNCCCN1.Cl.Cl.Cl (stereo unspecified)
Polyamine level [6]: 5 pM
Polyamine level [2]: 10.24 nM
Polyamine level [3]: 26.84 nM
Polyamine level [4]: 17.2 nM
Polyamine level [5]: 26.96 nM

SMILES: CCCCCCCCCCCCCC1CC(=O)NCCCNCCCCNCCCN1.Cl.Cl.Cl (stereo unspecified)
Polyamine level [8]: 17.2 nM
Polyamine level [2]: 21.47 nM
Polyamine level [4]: 25.07 nM
Polyamine level [9]: 2.79 nM

SMILES: CCCCCCCCCCCCCC1CC(=O)NCCCNCCCNCCCNCCCN1.Cl.Cl.Cl.Cl (stereo unspecified)
Polyamine level [10]: 0.053 nM
Polyamine level [11]: 0.02 nM
Polyamine level [12]: 0.043 nM
Polyamine level [13]: 0.027 nM
Polyamine level [14]: 0.018 nM
Polyamine level [15]: 49.31 nM
Polyamine level [16]: 5.99 nM
Polyamine level [17]: 0.029 nM
Polyamine level [18]: 4 pM
Polyamine level [19]: 0.014 nM
Polyamine level [20]: 10.09 nM
Polyamine level [21]: 0.011 nM
Polyamine level [22]: 0.094 nM
Polyamine level [23]: 46.77 nM
Polyamine level [24]: 0.088 nM

IC50 [7]: 1700 nM
SMILES: CCCCCCCCCCCCCC1CC(=O)NCCCNCCCCN1.Cl.Cl (stereo unspecified)
Polyamine level [25]: 32 nM
Polyamine level [8]: 24 nM
Polyamine level [9]: 17 nM
IC50 [26]: 1800 nM
Polyamine level [27]: 22.1 nM
